Screening results: PubChem BioAssay, Sanford-Burnham Center for Chemical Genomics
Apaf1 activ: activators of human Apaf-1 apoptosome. O14727. Apaf-1 apoptosome caspase-3 activation, DEVD-Rh110 fluorescence; hits give low values. activity change, negative = activation, % at 20 µM. 330,000 compounds, 0.31% hits;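 active = activity change at or below -40% at 20 µM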
Target sequence (O14727 whole entry, looked up): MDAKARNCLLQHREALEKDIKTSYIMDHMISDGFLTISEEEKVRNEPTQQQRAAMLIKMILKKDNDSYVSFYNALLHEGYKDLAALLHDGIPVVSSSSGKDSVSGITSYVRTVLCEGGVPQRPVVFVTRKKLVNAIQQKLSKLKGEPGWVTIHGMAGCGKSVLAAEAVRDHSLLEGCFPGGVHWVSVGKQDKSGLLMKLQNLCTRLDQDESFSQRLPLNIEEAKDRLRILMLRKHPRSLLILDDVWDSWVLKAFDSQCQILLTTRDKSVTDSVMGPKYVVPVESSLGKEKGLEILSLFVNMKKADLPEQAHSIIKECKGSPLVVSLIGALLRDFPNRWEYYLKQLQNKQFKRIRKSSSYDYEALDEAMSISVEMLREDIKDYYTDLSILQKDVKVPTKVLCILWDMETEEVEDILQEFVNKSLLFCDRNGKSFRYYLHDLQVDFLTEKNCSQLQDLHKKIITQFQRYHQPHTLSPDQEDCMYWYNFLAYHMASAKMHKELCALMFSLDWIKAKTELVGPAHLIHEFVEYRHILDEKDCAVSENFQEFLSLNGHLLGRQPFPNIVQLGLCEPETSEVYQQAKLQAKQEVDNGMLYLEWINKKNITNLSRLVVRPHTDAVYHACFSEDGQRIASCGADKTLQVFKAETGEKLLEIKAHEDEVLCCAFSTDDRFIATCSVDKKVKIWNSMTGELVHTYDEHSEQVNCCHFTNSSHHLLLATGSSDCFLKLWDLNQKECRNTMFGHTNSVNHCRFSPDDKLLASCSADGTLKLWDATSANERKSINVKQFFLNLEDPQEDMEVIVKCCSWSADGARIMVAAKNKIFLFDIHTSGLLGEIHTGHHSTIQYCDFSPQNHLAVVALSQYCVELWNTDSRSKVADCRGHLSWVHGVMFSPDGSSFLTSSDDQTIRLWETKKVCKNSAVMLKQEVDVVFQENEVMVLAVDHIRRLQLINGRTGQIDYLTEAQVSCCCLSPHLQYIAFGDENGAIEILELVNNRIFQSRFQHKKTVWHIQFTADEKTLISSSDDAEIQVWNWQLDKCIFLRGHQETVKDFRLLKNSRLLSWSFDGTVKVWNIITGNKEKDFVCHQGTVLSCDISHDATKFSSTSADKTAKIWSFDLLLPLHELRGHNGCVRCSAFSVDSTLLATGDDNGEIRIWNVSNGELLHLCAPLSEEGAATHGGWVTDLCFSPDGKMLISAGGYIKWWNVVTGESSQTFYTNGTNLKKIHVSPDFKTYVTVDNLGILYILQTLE
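Material: reconstituted apoptosome of Apaf-1, cytochrome c, caspase-9, procaspase-3; times: 30 min preincubation, 50 min reaction, room temperature; measured by: fluorescence, 540 nm emission, 480 nm excitation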
Rh110 act interf: interferes with Rh110 fluorescence, flagging false Apaf-1 activators; shares compounds with Apaf1 activ; Rh110 fluorescence interference, quenched caspase reaction, Ex480/Em540; fluorescence interference (activity change), % at 20 µM, hits read low; 980 tested, under 10 active; AID 504616;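 active = mean activity change at or below -40% when tested at 20 µM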
Apaf-1 act conf2: Apaf-1 (human) activation, single-dose confirmed; shares compounds with Apaf1 activ; reconstituted apoptosome caspase-3 activity, DEVD-Rh110 fluorescence; hits give low values; activity change, negative = activation, % at 20 µM; 980 compounds, 5% hits;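 active = mean activity change at or below -40%, meaning activation of 40% or more, at 20 µM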
Apaf1 act interf: Apaf-1 activator counter-screen fluorescence artifact | shares compounds with Apaf1 activ | fluorescence interference counterscreen, Apaf-1 activator assay | EC50, µM | 55 tested, under 10 active; call rule not given here
Hits are given with their value; n = inactive; x = no result shown. Only a sample is shown.

SMILES	Apaf1 activ	Rh110 act interf	Apaf-1 act conf2	others
CCN1CCN(CCNC(=O)c2ccc3nc(-c4cccc(C)c4)c(-c4cccc(C)c4)nc3c2)CC1	n	x	x
COc1ccc2cc1Oc1ccc(cc1)C[C@H]1c3c(cc4c(c3Oc3cc5c(cc3OC)CCN(C)[C@@H]5C2)OCO4)CCN1C	n	x	x
CN1CCN(C2=C(Cl)C(=O)C(c3cnc(N4CCCCC4)s3)=C(Cl)C2=O)CC1	n	x	x
Cc1sc2ncn(CC(=O)NCCCC(=O)N3CCN(c4ccccc4)CC3)c(=O)c2c1C	-312.6	n	n
COc1ccccc1/C=N/Nc1cc(N(C)C)nc(N(C)C)n1	n	x	x
Cc1ccc2c(c1)C(O)(C1COC(C)(C)CC1=O)C(=O)N2C (stereo not given)	-573	n	n
Clc1cccc(CSc2nnc(-c3ccccn3)n2Cc2ccco2)c1	n	x	x
Cc1cnc(NC(=O)CSc2ncc(-c3ccccc3)n2Cc2ccco2)s1	n	x	x
CN(CCCN1c2ccccc2CCc2ccccc21)CC(=O)c1ccc(Cl)cc1	n	x	x
O=C1C(Cl)=C(NCCN2CCOCC2)C(=O)c2ccccc21	n	x	x
O=C(NCc1ccccc1)C1(CC2CC(c3ccccc3)=NO2)CCNCC1 (stereo not given)	n	x	x
Cc1[nH]n(-c2ccccc2)c(=O)c1C(c1cccc([N+](=O)[O-])c1O)c1c(C)[nH]n(-c2ccccc2)c1=O	n	x	x
CCCCC[n+]1ccn(C2=C([O-])c3ccccc3C(=O)/C2=N\S(=O)(=O)c2ccc(Br)cc2)c1	n	x	x
C#CCOCCOCCOCCNc1nc(N2CCN(C(=O)CCCCCCCCCCNC(=O)Cn3cc(CCCCCN)nn3)CC2)nc(N2CCN(C(=O)CCCCCCCCCCNC(=O)[C@@H](CCSC)n3cc(CCO)nn3)CC2)n1	n	x	x
CC1=NN(c2ccccc2)C(=O)C1	n	x	x
O=C1Nc2ccccc2N2CCCC12 (stereo not given)	n	x	x
CN(C(=O)COC(=O)c1cc(S(=O)(=O)N2CCOCC2)c(Cl)cc1Cl)C1CCS(=O)(=O)C1 (stereo not given)	-155.9	n	n
C=CCNc1oc(-c2ccc(OCC)cc2)nc1C#N	-52.1	n	n
C=C(C)C(=O)Nc1cccc(C2=NOC3(C2)C[C@H](C(N)=O)N(C(=O)/C=C/C)C3)c1 (stereo not given in full)	-280	n	-126	Apaf1 act interf=n
CCS(=O)(=O)c1nc(S(=O)(=O)c2ccc(Cl)cc2)c(N2CCc3ccccc3C2)s1	-406	n	n
NC(=O)/C(=C/c1ccc2c(c1)OCO2)NC(=O)c1ccco1	-43.8	n	n
CCC(=O)Nc1c(S(=O)(=O)c2ccc(C)cc2)c2nc3ccccc3nc2n1C(C)c1ccccc1 (stereo not given)	n	x	x
COc1cccc2c3c(c(=O)[nH]c12)CCC(C)(C)O3	-63	n	n
COc1cccc(C(c2c(C)[nH]n(-c3ccccc3)c2=O)c2c(C)[nH]n(-c3ccccc3)c2=O)c1O	n	x	x
COc1cccc(C(c2c(C)[nH]n(-c3ccccc3)c2=O)c2c(C)[nH]n(-c3ccccc3)c2=O)c1OC	n	x	x
SMILES	Apaf1 activ	Rh110 act interf	Apaf-1 act conf2	others
Cc1cccc2cc(C(c3nnnn3CC3CCCO3)N3CCc4ccccc4C3)c(=O)[nH]c12 (stereo not given)	n	x	x
CSc1ccc(CN(C)C(=O)CSCC(=O)Nc2cc(C)on2)cc1	n	x	x
COc1nc(N/N=C/c2ccc(-c3ccccc3[N+](=O)[O-])o2)nc(N2CCOCC2)n1	n	x	x
Cc1onc(-c2ccccc2Cl)c1C(=O)N[C@@H]1C(=O)N2[C@@H]1SC(C)(C)[C@@H]2C(=O)O	n	x	x
O=C1Cc2ccccc2C(=O)N1OCc1ccc(Cl)cc1Cl	n	x	x
Cc1cccc(NC(=O)CCNS(=O)(=O)c2cccc3nonc23)c1	-68	n	n
O=C(Nc1ncn[nH]1)c1c(Cl)ccc(Cl)c1Cl	-47	n	n
CC(NC(=O)c1ccco1)C(=O)OCc1cccc(C(F)(F)F)c1 (stereo not given)	-50	n	n
O=C1C2C3C=CC(CC3)C2C(=O)N1c1cccc(C(F)(F)F)c1 (stereo not given)	-120	n	n
CCCOc1cc(NCc2ccccc2)c2ncn(C(C)C)c2c1	n	x	x
Cc1cccc(NC(=S)Nc2cccc3ccccc23)c1	n	x	x
C=CCOc1c(Cl)cc(CNc2ccc(N(C)C)cc2)cc1OC	n	x	x
CCCCNc1c(-c2ccc(OC)c(SC(C)CC)c2)nc2cc(C)ccn12 (stereo not given)	n	x	x
O=C1C2C3C=CC(C3)C2C(=O)N1CNc1ccc(O)cc1 (stereo not given)	n	x	x
COc1cc(OC)c(OC)cc1/C=N/N(C)c1ccccc1	-78.5	n	n
C=CCN(CC=C)C(=S)Nc1ccc2nsnc2c1	n	x	x
COc1ccc(SC[C@H](C)CN2CC[C@H](NC(=O)OCc3ccccc3)CCC2=O)cc1	n	x	x
Cc1c(C(=O)N2CCOCC2)c(S(=O)(=O)Nc2cccc(Br)c2)c(C)n1C	-44	n	n
CC(=O)c1ccc(N2CCN(S(=O)(=O)c3ccc4c5c3CC(=O)N5CC(C)S4)CC2)cc1 (stereo not given)	n	x	x
CCS(=O)(=O)NCCc1csc(C)n1	-484.3	n	n
Cc1cccc(NC(=S)NCc2ccc3c(c2)cc(C)n3C)c1C	n	x	x
O=C(Nc1ccccc1C(=O)Nc1cccnc1)c1ccccc1	-166	n	n
Cn1ccc2cc3c(cc21)CCN3C(=O)Nc1cccnc1	n	x	x
CC1(C)OC(C)(C)/C(=C/Nc2ccc(O)cc2)C1=O	n	x	x
COc1ccccc1N1CCN(C(c2cccs2)C(C)NS(=O)(=O)c2ccccc2)CC1 (stereo not given)	n	x	x
SMILES	Apaf1 activ	Rh110 act interf	Apaf-1 act conf2	others
CCN(CC)c1ccc(S(=O)(=O)N2CCCCC2)cc1NC(=O)C1CSC2(C)CCC(=O)N12 (stereo not given)	n	x	x
O=C(O)CCN1C(=O)/C(=C\c2ccc(OCc3ccccc3)c(OCc3ccccc3)c2)SC1=S	-56.3	n	-78.8	Apaf1 act interf=n
Cc1cc(NC(=O)CCCn2nc([N+](=O)[O-])c(Br)c2C)no1	n	x	x
C#CCOc1ccc(/C=C2/C(=O)N(c3cccc(C(=O)O)c3)N=C2C)cc1OC	n	x	x
Nc1c(C(=O)NCc2ccccc2)c2nc3ccccc3nc2n1CCCN1CCOCC1	n	x	x
Oc1cccc2c(NC(=S)Nc3ccc(SC(F)F)cc3)cccc12	n	x	x
COC(=O)CCCC1=CC2=C(c3ccccc3)C(=O)C(C)(OC(=O)C3CCCC3)C(=O)C2=CN1CC(C)C (stereo not given)	n	x	x
CC(C)COc1ccc(C(=O)Nc2scc(-c3ccc(Cl)cc3Cl)c2C(N)=O)cc1	n	x	x
O=C(NCc1cccnc1)c1cc(Sc2cccc(Cl)c2)nc2ccccc12	-47	n	n
O=c1[nH]c(=O)n(C2CCCCCC2)c(O)c1C=NCc1ccc(F)cc1	n	x	x
CCOc1ccc(NC(=O)CN(C)C(=O)c2ccccc2OCc2cccc(C)c2)cc1OCC	n	x	x
